# Assay results published in article PMC6104635 (ACS chemical neuroscience, 2018).
# Numbering of substitutions follows the chain as printed. Values joined by “and” are separate entries in the source; they are usually repeats but may differ in a detail not shown here. Identical values can stand only once. Like-named read-outs stand apart in the source and are kept apart here.
# Legend:
# [1] = target: T1, human M5 (Homo sapiens, UniProt P08912); experiment: calcium mobilization assay, hM5-CHO cells, FDSS7000; assay type: cell-based
# T1 sequence (P08912 1-532): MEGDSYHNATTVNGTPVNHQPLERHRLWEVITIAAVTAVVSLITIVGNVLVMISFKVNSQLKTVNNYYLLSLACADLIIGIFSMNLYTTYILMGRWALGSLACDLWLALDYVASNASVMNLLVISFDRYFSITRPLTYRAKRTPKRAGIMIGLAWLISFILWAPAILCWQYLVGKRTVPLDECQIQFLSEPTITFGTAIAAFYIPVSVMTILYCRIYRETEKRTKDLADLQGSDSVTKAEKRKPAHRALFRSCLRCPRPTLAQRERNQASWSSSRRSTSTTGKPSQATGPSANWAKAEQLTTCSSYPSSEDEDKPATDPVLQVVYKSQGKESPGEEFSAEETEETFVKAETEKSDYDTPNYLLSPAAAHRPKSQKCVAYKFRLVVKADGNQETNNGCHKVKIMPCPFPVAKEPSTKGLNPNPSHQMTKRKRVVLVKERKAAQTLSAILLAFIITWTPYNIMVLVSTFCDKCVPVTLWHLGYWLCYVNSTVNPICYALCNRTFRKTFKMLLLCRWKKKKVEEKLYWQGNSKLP
# Outline: (§1)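 CHO cells stably expressing human or rat M5 were grown in Ham's F-12 with 10% FBS, 20 mM HEPES and 500 μg/mL G418 (37 °C, 5% CO2), then plated at 20 000 cells/well without G418 the day before. Cells were loaded with 1.15 μM Fluo-4 AM for 45 min at 37 °C in HBSS, 20 mM HEPES and 2.5 mM probenecid. Test compound was given as a 10-point 1:3 series from 30 μM final for 2.5 min, then ACh EC20 for 1 min, with calcium read on FDSS7000. EC50 and efficacy came from a four-parameter logistic fit.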
# [2] = target: T2, rat M5 (Rattus norvegicus, UniProt P08911); experiment: calcium mobilization assay, rM5-CHO cells, FDSS7000; assay type: cell-based; conditions: functional calcium assay, n = 3
# T2 sequence (P08911 1-531): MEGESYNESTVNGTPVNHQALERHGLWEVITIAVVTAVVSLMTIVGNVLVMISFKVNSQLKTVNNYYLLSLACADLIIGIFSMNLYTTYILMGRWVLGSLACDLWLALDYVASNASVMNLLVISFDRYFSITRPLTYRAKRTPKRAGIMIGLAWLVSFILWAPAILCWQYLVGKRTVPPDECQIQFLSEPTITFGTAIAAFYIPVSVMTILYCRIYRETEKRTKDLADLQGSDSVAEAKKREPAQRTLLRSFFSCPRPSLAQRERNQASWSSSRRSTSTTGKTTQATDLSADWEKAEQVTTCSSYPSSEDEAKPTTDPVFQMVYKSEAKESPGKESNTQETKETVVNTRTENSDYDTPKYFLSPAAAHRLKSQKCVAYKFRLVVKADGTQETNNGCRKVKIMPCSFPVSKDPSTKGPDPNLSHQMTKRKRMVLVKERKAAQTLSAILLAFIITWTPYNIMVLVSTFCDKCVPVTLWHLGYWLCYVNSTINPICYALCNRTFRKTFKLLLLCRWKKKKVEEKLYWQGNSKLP
# Outline: as §1
# [3] = target: T3, human M1 (Homo sapiens, UniProt P11229); experiment: mAChR selectivity, PAM activity at human M1; assay type: cell-based
# T3 sequence (P11229 1-460): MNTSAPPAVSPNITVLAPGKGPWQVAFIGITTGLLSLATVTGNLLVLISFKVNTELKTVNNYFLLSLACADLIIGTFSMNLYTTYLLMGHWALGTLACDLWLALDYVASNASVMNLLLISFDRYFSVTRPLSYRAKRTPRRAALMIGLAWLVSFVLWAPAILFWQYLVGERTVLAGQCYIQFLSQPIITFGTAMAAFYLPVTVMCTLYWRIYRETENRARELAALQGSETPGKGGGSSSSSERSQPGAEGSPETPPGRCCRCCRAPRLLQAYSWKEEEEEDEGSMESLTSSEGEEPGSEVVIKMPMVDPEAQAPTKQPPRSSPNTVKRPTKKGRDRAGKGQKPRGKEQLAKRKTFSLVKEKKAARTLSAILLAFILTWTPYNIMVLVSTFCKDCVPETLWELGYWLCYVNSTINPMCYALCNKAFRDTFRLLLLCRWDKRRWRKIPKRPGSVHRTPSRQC
# [4] = target: T4, human M2 (Homo sapiens, UniProt P08172); experiment: mAChR selectivity, PAM activity at human M2; assay type: cell-based; conditions: result in words
# T4 sequence (P08172 1-466): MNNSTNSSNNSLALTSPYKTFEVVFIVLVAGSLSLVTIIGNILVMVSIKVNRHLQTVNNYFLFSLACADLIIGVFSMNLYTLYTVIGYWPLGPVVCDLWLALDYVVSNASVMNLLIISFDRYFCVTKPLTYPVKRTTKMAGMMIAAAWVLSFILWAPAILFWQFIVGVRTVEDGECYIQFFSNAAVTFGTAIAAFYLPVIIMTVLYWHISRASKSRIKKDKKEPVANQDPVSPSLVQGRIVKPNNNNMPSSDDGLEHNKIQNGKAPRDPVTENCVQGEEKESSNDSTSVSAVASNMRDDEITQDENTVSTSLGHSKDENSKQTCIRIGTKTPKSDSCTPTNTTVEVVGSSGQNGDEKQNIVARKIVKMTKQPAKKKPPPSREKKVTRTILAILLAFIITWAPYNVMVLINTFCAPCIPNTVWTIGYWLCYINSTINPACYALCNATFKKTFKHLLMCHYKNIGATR
# [5] = target: human M3 (Homo sapiens, UniProt P20309); experiment: mAChR selectivity, PAM activity at human M3; assay type: cell-based
# [6] = target: T5, human M4 (Homo sapiens, UniProt P08173); experiment: mAChR selectivity, PAM activity at human M4; assay type: cell-based; conditions: result in words
# T5 sequence (P08173 1-479): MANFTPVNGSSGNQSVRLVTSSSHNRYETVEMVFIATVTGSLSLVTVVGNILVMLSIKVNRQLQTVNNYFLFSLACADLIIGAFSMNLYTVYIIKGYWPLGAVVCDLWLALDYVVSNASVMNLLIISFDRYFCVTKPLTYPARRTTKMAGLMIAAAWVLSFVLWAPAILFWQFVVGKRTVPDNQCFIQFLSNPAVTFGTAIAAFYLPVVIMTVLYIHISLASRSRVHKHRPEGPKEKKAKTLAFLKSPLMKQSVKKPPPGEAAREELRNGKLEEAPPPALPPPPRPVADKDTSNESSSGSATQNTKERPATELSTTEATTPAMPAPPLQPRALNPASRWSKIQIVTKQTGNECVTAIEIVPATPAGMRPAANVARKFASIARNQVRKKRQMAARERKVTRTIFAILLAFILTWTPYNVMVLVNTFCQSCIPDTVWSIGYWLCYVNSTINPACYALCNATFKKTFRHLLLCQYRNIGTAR
# [7] = target: T6, rat M1 (Rattus norvegicus, UniProt P08482); experiment: mAChR selectivity, PAM activity at rat M1; assay type: cell-based
# T6 sequence (P08482 1-460): T3 sequence (P11229 1-460) with A5V, T254S, P309S, R320K, A337G, I413V
# [8] = target: T7, rat M2 (Rattus norvegicus, UniProt P10980); experiment: mAChR selectivity, PAM activity at rat M2; assay type: cell-based; conditions: result in words
# T7 sequence (P10980 1-466): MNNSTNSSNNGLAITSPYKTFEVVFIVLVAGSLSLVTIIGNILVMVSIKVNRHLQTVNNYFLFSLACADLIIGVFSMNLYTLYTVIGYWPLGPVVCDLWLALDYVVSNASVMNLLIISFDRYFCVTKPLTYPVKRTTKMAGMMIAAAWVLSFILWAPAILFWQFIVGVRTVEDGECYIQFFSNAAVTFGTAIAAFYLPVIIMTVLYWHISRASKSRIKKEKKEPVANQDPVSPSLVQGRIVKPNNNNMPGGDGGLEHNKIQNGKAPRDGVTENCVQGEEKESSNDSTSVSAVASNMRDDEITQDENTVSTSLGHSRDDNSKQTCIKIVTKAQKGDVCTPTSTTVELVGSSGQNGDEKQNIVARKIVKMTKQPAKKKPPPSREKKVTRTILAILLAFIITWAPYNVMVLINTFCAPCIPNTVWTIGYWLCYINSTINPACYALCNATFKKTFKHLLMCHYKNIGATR
# [9] = target: rat M3 (Rattus norvegicus, UniProt P08483); experiment: mAChR selectivity, PAM activity at rat M3; assay type: cell-based
# [10] = target: T8, rat M4 (Rattus norvegicus, UniProt P08485); experiment: mAChR selectivity, PAM activity at rat M4; assay type: cell-based
# T8 sequence (P08485 1-478): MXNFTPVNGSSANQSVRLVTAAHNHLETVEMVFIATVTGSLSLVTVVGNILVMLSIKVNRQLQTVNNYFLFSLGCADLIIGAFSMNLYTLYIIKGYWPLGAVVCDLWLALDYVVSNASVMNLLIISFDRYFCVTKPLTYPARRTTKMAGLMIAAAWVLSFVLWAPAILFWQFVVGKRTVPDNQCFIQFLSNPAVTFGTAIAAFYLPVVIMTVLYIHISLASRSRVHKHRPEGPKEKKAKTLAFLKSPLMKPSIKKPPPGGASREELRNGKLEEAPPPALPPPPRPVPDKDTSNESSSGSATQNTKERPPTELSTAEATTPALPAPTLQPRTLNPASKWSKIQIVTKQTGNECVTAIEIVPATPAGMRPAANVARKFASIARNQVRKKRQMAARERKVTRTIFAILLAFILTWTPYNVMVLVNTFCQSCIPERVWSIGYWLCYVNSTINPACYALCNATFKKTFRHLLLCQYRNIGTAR
# [11] = tested on: hM5; conditions: read-out: hM5 EC50; 96 well-format FlexStation II, initial optimization; cited from earlier work
# [12] = plasma protein binding, rat; assay type: in vitro ADME
# [13] = plasma protein binding, human; assay type: in vitro ADME
# [14] = brain homogenate binding, rat; assay type: in vitro ADME
# [15] = hepatic microsomal intrinsic clearance, human; assay type: in vitro ADME; conditions: based on microsomal intrinsic clearance (CLint)
# [16] = rat brain distribution; assay type: in vivo; conditions: male, Sprague-Dawley, brain and plasma
# Outline: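 Male Sprague–Dawley rats received a single IV or IP cassette dose of 0.20–0.25 mg/kg, with n = 1 animal per cassette. Vehicle was ethanol/PEG400/DMSO, with excipient levels adjusted for solubility, at 0.5 mL/kg iv or 3 mL/kg ip. Plasma and brain were sampled nonserially and quantified by LC-MS/MS (positive ESI, MRM).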
# [17] = metabolite identification in rat hepatic microsomes; assay type: in vitro ADME; conditions: rat and human hepatic microsomes, result in words
# Outline: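 Test compound was incubated with rat hepatic microsomes, run alongside human microsomes. Metabolite structures were proposed from LC-UV/MSn data, and major metabolites were assigned by relative peak areas.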
# [18] = PAM, functional calcium assay, n = 3
# human M3, sequence (P20309 whole entry): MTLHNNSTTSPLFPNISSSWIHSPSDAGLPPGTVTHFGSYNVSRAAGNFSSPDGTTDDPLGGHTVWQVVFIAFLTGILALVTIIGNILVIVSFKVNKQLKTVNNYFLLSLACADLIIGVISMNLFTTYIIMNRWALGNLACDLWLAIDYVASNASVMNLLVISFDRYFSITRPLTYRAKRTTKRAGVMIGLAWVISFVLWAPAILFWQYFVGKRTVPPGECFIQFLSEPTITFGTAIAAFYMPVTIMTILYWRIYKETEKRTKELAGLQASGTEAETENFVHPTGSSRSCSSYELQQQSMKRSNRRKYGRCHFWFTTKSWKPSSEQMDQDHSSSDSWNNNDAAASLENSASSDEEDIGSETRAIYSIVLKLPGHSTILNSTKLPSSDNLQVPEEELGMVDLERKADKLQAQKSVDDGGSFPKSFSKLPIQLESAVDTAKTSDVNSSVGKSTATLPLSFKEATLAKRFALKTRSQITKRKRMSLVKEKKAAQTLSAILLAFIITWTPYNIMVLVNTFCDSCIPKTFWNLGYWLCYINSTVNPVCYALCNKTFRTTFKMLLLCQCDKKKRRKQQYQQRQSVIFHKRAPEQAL
# rat M3, sequence (P08483 whole entry): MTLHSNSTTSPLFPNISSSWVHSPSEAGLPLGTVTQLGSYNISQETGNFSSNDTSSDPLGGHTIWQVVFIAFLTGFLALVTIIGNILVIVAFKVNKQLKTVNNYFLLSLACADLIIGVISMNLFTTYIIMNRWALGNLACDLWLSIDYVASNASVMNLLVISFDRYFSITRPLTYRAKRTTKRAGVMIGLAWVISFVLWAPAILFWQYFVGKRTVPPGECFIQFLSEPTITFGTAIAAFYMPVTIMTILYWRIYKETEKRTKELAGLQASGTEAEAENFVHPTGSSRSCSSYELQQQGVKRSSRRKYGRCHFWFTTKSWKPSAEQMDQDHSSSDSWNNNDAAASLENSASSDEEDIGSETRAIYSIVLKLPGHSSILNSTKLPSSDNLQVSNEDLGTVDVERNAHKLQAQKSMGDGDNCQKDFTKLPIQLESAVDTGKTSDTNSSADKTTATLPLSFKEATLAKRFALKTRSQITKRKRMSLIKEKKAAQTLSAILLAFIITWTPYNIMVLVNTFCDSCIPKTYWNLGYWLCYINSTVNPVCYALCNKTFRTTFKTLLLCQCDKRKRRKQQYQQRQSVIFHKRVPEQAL
smiles,measurement,setting,value
CCCN(C(=O)C1CCN(S(=O)(=O)c2ccc3[nH]ncc3c2)CC1)[C@@H]1CCc2c(F)cccc21 [Compound 18g],hM5 % ACh Max,[1]; [18],74 % ACh Max and 74±6 % ACh Max
same,hM5 pEC50 ± SEM,[1]; [18],7.46±0.15
same,increase in M5 PAM potency relative to 18a,[1]; hM5,> 10 fold
same,EC50,"[1]; read-out: hM5 EC50, PAM, functional calcium assay, n = 3",0.041 µM
same,rM5 % ACh Max,[2]; PAM,76 % ACh Max and 76 ± 7 % ACh Max
same,rM5 pEC50 ± SEM,[2]; PAM,7.13 ± 0.04
same,EC50,"[2]; read-out: rM5 EC50, PAM",0.074 µM
same,selectivity for M5 versus M1,[3]; M5-preferring PAM,20 fold
same,human M1 % ACh Max,[3]; PAM activity,67 % ACh Max
same,EC50,"[3]; read-out: human M1 EC50, PAM activity",1.03 µM
same,human M2 PAM activity,[4],inactive
same,selectivity for M5 versus M3,[5]; M5-preferring PAM,10 fold
same,human M3 % ACh Max,[5]; PAM activity,71 % ACh Max
same,EC50,"[5]; read-out: human M3 EC50, PAM activity",0.466 µM
same,human M4 PAM activity,[6],inactive
same,rat M1 % ACh Max,[7],69 % ACh Max
same,EC50,[7]; read-out: rat M1 EC50,0.904 µM
same,rat M2 PAM activity,[8],inactive
same,rat M3 % ACh Max,[9],51 % ACh Max
same,EC50,[9]; read-out: rat M3 EC50,0.772 µM
same,rat M4 % ACh Max,[10],49 % ACh Max
same,EC50,[10]; read-out: rat M4 EC50,3.91 µM
"CCN(Cc1ccccc1C(F)(F)F)C(=O)C1CCN(S(=O)(=O)c2ccc3[nH]ncc3c2)CC1 [ML380, 1-((1H-indazol-5-yl)sulfonyl)-N-ethyl-N-(2-(trifluoromethyl)benzyl)piperidine-4-carboxamide, reference compound]",rightward shift in M5 PAM potency,[1]; FDSS7000 versus FlexStation II conditions,~ 5 fold
same,EC50,"[1]; hM5 EC50, PAM, 384-well FDSS7000",1.1 µM
same,EC50,[11],0.19 µM
"CCN(C(=O)C1CCN(S(=O)(=O)c2ccc3[nH]ncc3c2)CC1)[C@@H]1CCc2ccccc21 [Compound 8, N-Ethyl-N-[(1R)-indan-1-yl]-1-(1H-indazol-5-ylsulfonyl)-piperidine-4-carboxamide]",EC50,"[1]; hM5 EC50, PAM, functional calcium assay, n = 3",0.481 µM
same,EC50,"[1]; hM5 pEC50 ± SEM, PAM, functional calcium assay, n = 3",0.457 µM
same,rM5 % ACh Max,[2]; PAM,63% ± 3%
same,EC50,"[2]; rM5 EC50, PAM",0.409 µM
same,EC50,"[2]; rM5 pEC50 ± SEM, PAM",0.38 µM
same,fraction unbound,[12],0.043
same,fraction unbound,[13],0.019
same,fraction unbound,[14],0.017
same,"predicted hepatic clearance CLhep, human",[15],20.8 mL/min/kg
same,Kp,[16],0.17
same,Kp uu,[16],0.07
same,metabolism in MetID studies,[17],extensive oxidative metabolism
